The results in this text go back to ChEMBL document CHEMBL1145081, “Effects of the substitution of Phe4 in the opioid peptide [D-Ala8]dynorphin A-(1-11)NH2” (J Med Chem, 2003).

Test [1] addresses Kappa-type opioid receptor (Rattus norvegicus) (UniProt P34975). Description: Inhibition of Forskolin-Stimulated Adenylyl Cyclase in CHO cells expressing Opioid receptor kappa 1 at 10 uM relative to 100 nM Dyn A-(1-13)NH(2). Type of test: functional, cell-based. An outline of the steps:
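Same κ-CHO forskolin (50 μM, 40 min, 37°) cyclic AMP assay, with phosphodiesterase and peptidase inhibitors. Maximal percent inhibition by peptide at 10 μM, expressed relative to the inhibition given by 100 nM Dyn A-(1-13)NH2. Cyclic AMP counts corrected for recovery using a [14C]cyclic AMP tracer.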

For test [2], the target named is T1, Delta-type opioid receptor (Mus musculus, UniProt P32300). Description: Binding affinity towards mouse Opioid receptor delta 1 expressed in CHO cells of chinese hamster ovary was determined using [3H]-[…] as radioligand. Type of test: cell-based. The method in brief:
(§1)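 Competition binding against [3H]DPDPE on cloned mouse δ-opioid receptors stably expressed in CHO cells. Nonspecific binding defined with 10 μM unlabeled DPDPE. Peptidase inhibitors present (10 μM bestatin, 30 μM captopril, 50 μM L-leucyl-L-leucine) plus 3 mM Mg2+. Mean ± SEM from at least three separate assays.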

Another test has as its target Mu-type opioid receptor (Rattus norvegicus, UniProt P33535). As to the kind of experiment: Binding affinity towards rat Opioid receptor mu 1 expressed in CHO cells of chinese hamster ovary was determined using [3H]DAMGO. Type of test: cell-based. The method in brief: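 [3H]DAMGO displacement on cloned rat μ-opioid receptors stably expressed in CHO cells. Nonspecific binding defined with 10 μM unlabeled DAMGO. Peptidase inhibitors (10 μM bestatin, 30 μM captopril, 50 μM L-leucyl-L-leucine) and 3 mM Mg2+ included. Mean ± SEM, at least three separate assays.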

The target of test [3] is T2, Kappa-type opioid receptor (Rattus norvegicus, UniProt P34975). Description: Binding affinity towards rat Opioid receptor kappa 1 expressed in CHO cells of chinese hamster ovary was determined using [3H]diprenorphine as radioligand. Type of test: cell-based. The method in brief: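 Cloned rat κ-opioid receptors stably expressed in CHO cells; affinity from competitive inhibition of [3H]diprenorphine binding. Nonspecific binding defined with 10 μM unlabeled Dyn A-(1-13)NH2. Assay buffer held 10 μM bestatin, 30 μM captopril, 50 μM L-leucyl-L-leucine and 3 mM Mg2+. Mean ± SEM, at least three separate assays.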

The target of test [4] is T2, Kappa-type opioid receptor. Description: Inhibition of Forskolin-Stimulated Adenylyl Cyclase in CHO cells expressing Opioid receptor kappa 1. Type of test: functional, cell-based. The method in brief:
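CHO cells stably expressing cloned rat κ-opioid receptors. Cultures incubated 40 min at 37° with 50 μM forskolin and varying peptide concentrations. Present: 50 μM RO20-1724 (phosphodiesterase inhibitor), plus 10 μM bestatin, 30 μM captopril and 50 μM L-leucyl-L-leucine. [3H]cyclic AMP counted, with [14C]cyclic AMP added for recovery correction. Mean ± SEM, generally n ≥ 3, some n = 2.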

The target of test [5] is T3, Opioid receptors; mu/kappa/delta (Homo sapiens) (UniProt P41145+P41143+P35372). As to the kind of experiment: Selectivity for kappa/Mu/Delta receptors was determined; 1/44/765. Type of test: protein assay.
Test [6] addresses T3, Opioid receptors; mu/kappa/delta (Homo sapiens). Description: Selectivity for kappa/Mu/Delta receptors was determined; 1/14/>377. Format: protein assay.
Test [7] has as its target T1, Delta-type opioid receptor. As to the kind of experiment: Binding affinity towards mouse Opioid receptor delta 1 expressed in CHO cells of chinese hamster ovary was determined using [3H][…] as radioligand. Format: cell-based. The method in brief: as §1
The target of test [8] is T3, Opioid receptors; mu/kappa/delta (Homo sapiens). Description: Selectivity for kappa/Mu/Delta receptors was determined 1/1.7/90. Format: protein assay.

pEC50, pKi: −log10 of the molar value.

T2 sequence (P34975 whole entry): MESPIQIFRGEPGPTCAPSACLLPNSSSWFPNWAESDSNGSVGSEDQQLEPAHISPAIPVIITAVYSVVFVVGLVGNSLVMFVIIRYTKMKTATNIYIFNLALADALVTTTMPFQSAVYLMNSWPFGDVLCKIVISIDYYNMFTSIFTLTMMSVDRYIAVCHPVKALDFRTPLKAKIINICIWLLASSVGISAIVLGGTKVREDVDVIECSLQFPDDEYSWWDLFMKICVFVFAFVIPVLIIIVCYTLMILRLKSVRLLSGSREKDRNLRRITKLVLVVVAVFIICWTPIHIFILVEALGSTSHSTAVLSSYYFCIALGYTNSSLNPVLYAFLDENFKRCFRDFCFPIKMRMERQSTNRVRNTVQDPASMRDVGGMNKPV
Kappa-type opioid receptor (Rattus norvegicus), sequence (P34975 whole entry): as above
T1 sequence (P32300 whole entry): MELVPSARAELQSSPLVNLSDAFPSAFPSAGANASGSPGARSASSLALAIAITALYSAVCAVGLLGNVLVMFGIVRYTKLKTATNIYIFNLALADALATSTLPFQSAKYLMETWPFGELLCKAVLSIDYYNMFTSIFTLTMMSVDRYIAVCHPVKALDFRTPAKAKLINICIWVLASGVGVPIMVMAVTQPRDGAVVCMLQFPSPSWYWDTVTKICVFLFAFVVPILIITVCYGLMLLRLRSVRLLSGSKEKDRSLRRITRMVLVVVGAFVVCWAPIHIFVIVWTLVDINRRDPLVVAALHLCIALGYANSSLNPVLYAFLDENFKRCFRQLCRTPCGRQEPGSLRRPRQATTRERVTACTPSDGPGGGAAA
Mu-type opioid receptor, sequence (P33535 whole entry): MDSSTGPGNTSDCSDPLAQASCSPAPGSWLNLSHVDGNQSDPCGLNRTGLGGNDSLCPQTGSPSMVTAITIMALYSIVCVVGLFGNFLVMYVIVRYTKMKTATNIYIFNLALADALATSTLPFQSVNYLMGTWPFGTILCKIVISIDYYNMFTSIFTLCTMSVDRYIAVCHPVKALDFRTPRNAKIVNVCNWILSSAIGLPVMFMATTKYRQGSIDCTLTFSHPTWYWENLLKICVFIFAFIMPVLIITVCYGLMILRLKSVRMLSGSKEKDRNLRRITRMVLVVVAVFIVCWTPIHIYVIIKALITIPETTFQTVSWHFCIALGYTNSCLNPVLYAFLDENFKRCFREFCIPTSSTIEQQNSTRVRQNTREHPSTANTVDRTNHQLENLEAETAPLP
T3 sequence (P35372 whole entry, looked up): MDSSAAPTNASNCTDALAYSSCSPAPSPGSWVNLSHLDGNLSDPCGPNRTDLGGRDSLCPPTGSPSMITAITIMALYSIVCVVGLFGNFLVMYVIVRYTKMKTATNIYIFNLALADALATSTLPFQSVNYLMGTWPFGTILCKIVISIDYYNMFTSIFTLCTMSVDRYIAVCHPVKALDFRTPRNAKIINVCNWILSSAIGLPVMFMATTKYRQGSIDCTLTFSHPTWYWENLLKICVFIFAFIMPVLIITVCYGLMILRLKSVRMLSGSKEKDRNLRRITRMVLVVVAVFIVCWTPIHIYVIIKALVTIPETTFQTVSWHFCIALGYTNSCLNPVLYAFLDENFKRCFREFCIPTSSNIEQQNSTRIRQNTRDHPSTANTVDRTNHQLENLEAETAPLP
T3 sequence (P41143 whole entry, looked up): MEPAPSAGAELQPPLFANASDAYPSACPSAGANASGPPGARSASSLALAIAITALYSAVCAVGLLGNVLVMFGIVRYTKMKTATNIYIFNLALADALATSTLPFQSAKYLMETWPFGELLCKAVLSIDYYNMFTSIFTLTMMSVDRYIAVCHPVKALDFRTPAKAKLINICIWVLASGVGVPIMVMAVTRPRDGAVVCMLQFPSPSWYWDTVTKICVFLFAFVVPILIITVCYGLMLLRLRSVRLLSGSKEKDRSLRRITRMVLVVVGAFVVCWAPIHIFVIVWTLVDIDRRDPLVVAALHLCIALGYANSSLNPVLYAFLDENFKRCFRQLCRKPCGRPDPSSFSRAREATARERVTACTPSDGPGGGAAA
T3 sequence (P41145 whole entry, looked up): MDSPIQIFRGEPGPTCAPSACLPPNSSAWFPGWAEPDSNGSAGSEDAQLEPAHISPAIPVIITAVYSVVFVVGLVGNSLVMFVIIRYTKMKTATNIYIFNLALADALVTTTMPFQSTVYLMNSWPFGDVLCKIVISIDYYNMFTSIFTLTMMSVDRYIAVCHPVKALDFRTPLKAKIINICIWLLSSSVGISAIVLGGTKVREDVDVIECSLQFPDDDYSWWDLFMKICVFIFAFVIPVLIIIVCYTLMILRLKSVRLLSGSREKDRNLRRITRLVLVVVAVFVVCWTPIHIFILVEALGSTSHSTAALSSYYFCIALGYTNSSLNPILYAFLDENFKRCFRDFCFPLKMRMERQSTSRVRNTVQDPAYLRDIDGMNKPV

For the molecule `CC(C)C[C@H](NC(=O)[C@]1(NC(=O)CNC(=O)CNC(=O)[C@@H](N)Cc2ccc(O)cc2)CCc2ccccc2C1)C(=O)N[C@@H](CCCN=C(N)N)C(=O)N[C@@H](CCCN=C(N)N)C(=O)N[C@H](C)C(=O)N[C@@H](CCCN=C(N)N)C(=O)N1CCC[C@H]1C(=O)N[C@@H](CCCCN)C(N)=O`, the Max response in test [1] was 74%.

In the case of `CC(C)C[C@H](NC(=O)[C@H](Cc1ccccc1)N(C)C(=O)CNC(=O)CNC(=O)[C@@H](N)Cc1ccc(O)cc1)C(=O)N[C@@H](CCCN=C(N)N)C(=O)N[C@@H](CCCN=C(N)N)C(=O)N[C@H](C)C(=O)N[C@@H](CCCN=C(N)N)C(=O)N1CCC[C@H]1C(=O)N[C@@H](CCCCN)C(N)=O`, the results for the pKi (in test [2] (cho); on Mu-type opioid receptor (cho); in [3] (cho)) were 7.25, 8.99 and 9.21, respectively. In addition, the pEC50 in test [4] (cho) is 8.45.

For `CC(C)C[C@H](NC(=O)[C@@H](CCc1ccccc1)NC(=O)CNC(=O)CNC(=O)[C@@H](N)Cc1ccc(O)cc1)C(=O)N[C@@H](CCCN=C(N)N)C(=O)N[C@@H](CCCN=C(N)N)C(=O)N[C@H](C)C(=O)N[C@@H](CCCN=C(N)N)C(=O)N1CCC[C@H]1C(=O)N[C@@H](CCCCN)C(N)=O`, the pKi in test [2] (cho) is 6.72; at Mu-type opioid receptor (cho), 7.86; in [3], 9.18. In test [4] (cho), this molecule showed a pEC50 of 8.28. Moreover, in test [1], the Max response amounted to 95%.

Consider `CC(C)C[C@H](NC(=O)[C@@H]1Cc2ccccc2CN1C(=O)CNC(=O)CNC(=O)[C@@H](N)Cc1ccc(O)cc1)C(=O)N[C@@H](CCCN=C(N)N)C(=O)N[C@@H](CCCN=C(N)N)C(=O)N[C@H](C)C(=O)N[C@@H](CCCN=C(N)N)C(=O)N1CCC[C@H]1C(=O)N[C@@H](CCCCN)C(N)=O`, for which, in [5], the Ki ratio entry is “kappa/mu/delta”. Further, the Max response in test [1] was 91%.

With `CC(C)C[C@H](NC(=O)[C@H](CCc1ccccc1)NC(=O)CNC(=O)CNC(=O)[C@@H](N)Cc1ccc(O)cc1)C(=O)N[C@@H](CCCN=C(N)N)C(=O)N[C@@H](CCCN=C(N)N)C(=O)N[C@H](C)C(=O)N[C@@H](CCCN=C(N)N)C(=O)N1CCC[C@H]1C(=O)N[C@@H](CCCCN)C(N)=O`, the pKi is 5.25 in test [2], 7.33 on Mu-type opioid receptor and 8.76 in test [3]. This molecule also gave a negative-log EC50 (pEC50) in test [4] of 7.33. Besides, the Max response in [1] was 100%.

As to `CC(C)C[C@H](NC(=O)[C@@]1(NC(=O)CNC(=O)CNC(=O)[C@@H](N)Cc2ccc(O)cc2)CCc2ccccc2C1)C(=O)N[C@@H](CCCN=C(N)N)C(=O)N[C@@H](CCCN=C(N)N)C(=O)N[C@H](C)C(=O)N[C@@H](CCCN=C(N)N)C(=O)N1CCC[C@H]1C(=O)N[C@@H](CCCCN)C(N)=O`, the values for the negative-log Ki (pKi) (in test [2]; on Mu-type opioid receptor; in test [3]) were below 5.00, 7.48 and 9.05, respectively. The negative-log EC50 (pEC50) in test [4] was 7.14. In test [1], the Max response was 96%.

As for `CC(C)C[C@H](NC(=O)[C@]1(NC(=O)CNC(=O)CNC(=O)[C@@H](N)Cc2ccc(O)cc2)CCc2ccccc2C1)C(=O)N[C@@H](CCCNC(=N)N)C(=O)N[C@@H](CCCNC(=N)N)C(=O)N[C@H](C)C(=O)N[C@@H](CCCNC(=N)N)C(=O)N1CCC[C@H]1C(=O)N[C@@H](CCCCN)C(N)=O`, the negative-log Ki (pKi) in test [2] is below 5.00; on Mu-type opioid receptor, 7.05; in [3], 8.02. The pEC50 in [4] was 6.24.

On to `CC(C)C[C@H](NC(=O)C1(NC(=O)CNC(=O)CNC(=O)[C@@H](N)Cc2ccc(O)cc2)Cc2ccccc2C1)C(=O)N[C@@H](CCCN=C(N)N)C(=O)N[C@@H](CCCN=C(N)N)C(=O)N[C@H](C)C(=O)N[C@@H](CCCN=C(N)N)C(=O)N1CCC[C@H]1C(=O)N[C@@H](CCCCN)C(N)=O`, for which the Ki ratio result in test [6] is “kappa/mu/delta”. The negative logarithm of the Ki (pKi) in test [2] is below 5.00; at Mu-type opioid receptor, 6.44; in test [3] it was 7.58. The same molecule registered a Max response in [1] of 39%.

Regarding `CC(C)C[C@H](NC(=O)[C@@](C)(Cc1ccccc1)NC(=O)CNC(=O)CNC(=O)[C@@H](N)Cc1ccc(O)cc1)C(=O)N[C@@H](CCCN=C(N)N)C(=O)N[C@@H](CCCN=C(N)N)C(=O)N[C@H](C)C(=O)N[C@@H](CCCN=C(N)N)C(=O)N1CCC[C@H]1C(=O)N[C@@H](CCCCN)C(N)=O`, the figures for the pKi (in test [2] (cho); on Mu-type opioid receptor (cho); in test [3] (cho)) were 6.80, 8.49 and 8.49, respectively. Besides, the pEC50 in test [4] (cho) was 7.44. Moreover, the Max response in test [1] stood at 100%.

For the molecule `CC(C)C[C@H](NC(=O)[C@H](Cc1ccccc1)NC(=O)CNC(=O)CNC(=O)[C@@H](N)Cc1ccc(O)cc1)C(=O)N[C@@H](CCCN=C(N)N)C(=O)N[C@@H](CCCN=C(N)N)C(=O)N[C@H](C)C(=O)N[C@@H](CCCN=C(N)N)C(=O)N1CCC[C@H]1C(=O)N[C@@H](CCCCN)C(N)=O`, the pKi at Mu-type opioid receptor was 6.91; in test [3], 8.05; in [7], below 5.00. In [4], this molecule gave a pEC50 of 6.29. Also, the Max response in test [1] is 73%.

With `CC(C)C[C@H](NC(=O)[C@@H]1Cc2ccccc2CN1C(=O)CNC(=O)CNC(=O)[C@@H](N)Cc1ccc(O)cc1)C(=O)N[C@@H](CCCNC(=N)N)C(=O)N[C@@H](CCCNC(=N)N)C(=O)N[C@H](C)C(=O)N[C@@H](CCCNC(=N)N)C(=O)N1CCC[C@H]1C(=O)N[C@@H](CCCCN)C(N)=O`, the pKi in test [2] is 5.44; on Mu-type opioid receptor it was 6.69; in test [3], 8.33. The molecule further showed a negative-log EC50 (pEC50) in test [4] of 7.53.

Regarding `CC(C)C[C@H](NC(=O)[C@@H](Cc1ccccc1)N(C)C(=O)CNC(=O)CNC(=O)[C@@H](N)Cc1ccc(O)cc1)C(=O)N[C@@H](CCCN=C(N)N)C(=O)N[C@@H](CCCN=C(N)N)C(=O)N[C@H](C)C(=O)N[C@@H](CCCN=C(N)N)C(=O)N1CCC[C@H]1C(=O)N[C@@H](CCCCN)C(N)=O`, the Ki ratio result in test [8] is recorded as “kappa/mu/delta”. Besides, the Max response in test [1] was found to be 99%.

Take `CC(C)C[C@H](NC(=O)[C@@H](Cc1ccccc1)NC(=O)CNC(=O)CNC(=O)[C@@H](N)Cc1ccc(O)cc1)C(=O)N[C@@H](CCCN=C(N)N)C(=O)N[C@@H](CCCN=C(N)N)C(=O)N[C@H](C)C(=O)N[C@@H](CCCN=C(N)N)C(=O)N1CCC[C@H]1C(=O)N[C@@H](CCCCN)C(N)=O`: the negative-log Ki (pKi) is 8.18 in test [2] (cho), 8.38 at Mu-type opioid receptor (cho) and 9.96 in test [3] (cho). This molecule showed a negative-log EC50 (pEC50) in [4] (cho) of 8.91. The molecule further came in with a Max response in test [1] of 100%.
